Laboratory results taken from article PMC5147053 (Drugs in Context, 2016).

Columns and labels:
[1] = Safety assessment: treatment-emergent adverse events; type: in vivo, human
Summary of the method: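 Patients with advanced or metastatic cancer took single 150 mg oral doses of the test compound in a 3-period crossover: high-shear wet granulation, roller-compaction dry-milled and slurry-milled formulations, with washouts of 48 h to 5 days. Safety monitoring covered AEs, SAEs, physical exams, vital signs, lab tests and concomitant medications. TEAEs were graded by CTCAE v3.0 for all patients dosed at least once.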

[2] = oral; cited from earlier work
[3] = single 150 mg dose, N=14, regardless of causality

## Cc1cccc(-c2nn3c(c2-c2ccnc4ccc(C(N)=O)cc24)CCC3)n1 [Galunisertib]
[1]; 14 patients, any formulation
  SAEs or deaths during the study: no SAEs or deaths
  Study discontinuations due to TEAEs: no study discontinuations
  TEAEs determined to be related to galunisertib by the investigator: None
[1]; of 14 patients, any formulation, single 150 mg doses
  Number of patients reporting TEAEs regardless of causality: Five
[1]; [3]
  Number of patients with TEAE Convulsion (Grade 1): 1
  Number of patients with TEAE Dizziness (Grade 1): 1
  Number of patients with TEAE Hyperglycemia (Grade 1): 1
  Number of patients with TEAE Lymphopenia (Grade 3): 2
  Number of patients with TEAE Pyrexia (Grade 1): 1
  Number of patients with TEAE Vulvovaginitis (Grade 1): 1
[2]
  Mean terminal half-life: 8 h
  Time of peak plasma concentrations following administration: 0.5 to 2 h
